Experimental data pooled from the literature.
Compare with care: the assays were run in different laboratories.
Target: Calcium/calmodulin-dependent protein kinase kinase 2 (CAMKK2, Homo sapiens, UniProt Q96RR4)

SMILES	test	setting	quantity	result
C=CC(=O)N1CCC([C@@H]2CCNc3c(C(N)=O)c(-c4ccc(Oc5ccccc5)cc4)nn32)CC1	enzyme activity, inhibitor	1 µM	inhibition	12%
C1=C/COCc2cc(ccc2OCCN2CCCC2)Nc2nccc(n2)-c2cccc(c2)COC/1	binding	0.1 µM	remaining binding	68%
CCCCC(=O)Nc1ccc(-c2ccc3ncn(CCC)c(=O)c3c2)cn1	binding, competition with immobilised ligand	0.5 µM	remaining binding	100%
COc1ccc2[nH]c3c4[nH]c5ccc(OC)cc5c4c4c(c3c2c1)C(=O)NC4=O	binding	1 µM	remaining binding	74%
C=CC(=O)N1CCC[C@@H](n2nc(-c3ccc(Oc4ccccc4)cc3)c3c(N)ncnc32)C1	enzyme activity, inhibitor	1 µM	inhibition	4%
Cc1ccc(NC(=O)c2ccnc(C(F)(F)F)c2)cc1-c1cc(OCCO)nc(N2CCOCC2)c1	binding	1 µM	remaining binding	98%
C#Cc1cc(-c2cc(Nc3nc(N[C@@H](C)c4ccc(F)cn4)ncc3Cl)n[nH]2)ccc1C=O	enzyme activity, inhibitor	0.2 µM	inhibition	57.9%
Cc1cc(O)c(-c2ccc([C@@H](C)CN(C)C)cc2)c2c1[nH]c(=O)c1sccc12	enzyme activity, inhibitor	0.1 µM	inhibition	6.79%
